Experimental data taken from ChEMBL document CHEMBL1136904, “Histone deacetylase inhibitors with a primary amide zinc binding group display antitumor activity in xenograft model” (Bioorg Med Chem Lett, 2009).
Calls of active or inactive are those of the source.

Key:
Histone deacetylase 1 = Histone deacetylase 1 (Homo sapiens, UniProt Q13547); assay: Inhibition of C-terminal FLAG tagged HDAC1
HeLa = assay: Antiproliferative activity against human HeLa cells after 72 hrs by celltiter-blue cell viability assay; assay type: functional, cell-based
Procedure, shortened: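 72 h proliferation assay in HeLa cervical cancer cells, giving IC50; means of two or more experiments.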

Mus musculus [1] = assay: Toxicity against human HCT116 cells xenografted nude mouse assessed as body weight loss at 150 mg/kg, ip administered once daily for 18 days; assay type: organism-based, HCT-116; parameters: dose 150 mg/kg, route intraperitoneal; details: in vivo, 432 h
[2] = Intrinsic clearance in dog liver microsomes in presence of NADPH; assay type: ADME, Canis lupus familiaris, Microsome
Procedure, shortened: (§1)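 Metabolic stability measured in liver microsomes (rat, human, dog) in the presence of NADPH. Intrinsic clearance expressed as µL/min/mg protein.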

[3] = Intrinsic clearance in human microsomes in presence of UDPGA; assay type: ADME, Microsome
Procedure, shortened: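 Glucuronidation measured in human microsomes in the presence of UDPGA. Intrinsic clearance expressed as µL/min/mg protein.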

[4] = Intrinsic clearance in rat liver microsomes in presence of NADPH; assay type: ADME, Microsome; procedure, shortened: as §1
[5] = Intrinsic clearance in human liver microsomes in presence of NADPH; assay type: ADME, Microsome; procedure, shortened: as §1
HCT-116 [6] = assay: Antitumor activity against human HCT116 cells xenografted nude mouse assessed as tumor growth inhibition at 100 mg/kg, ip administered once daily for 18 days relative to control; assay type: functional; details: HCT-116, ip, 432 h, route intraperitoneal, read-out: TGI
Procedure, shortened: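 HCT116 human colon carcinoma xenografts in nude mice, 12 per group. Dosed intraperitoneally once daily for 18 days and compared with vehicle-treated animals. Tumor growth followed over time and reported as mean ± SEM.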

Mus musculus [7] = assay: Toxicity against human HCT116 cells xenografted nude mouse assessed as body weight loss at 100 mg/kg, ip administered once daily for 18 days; assay type: organism-based, HCT-116; parameters: dose 100 mg/kg, route intraperitoneal; details: in vivo, 432 h
Histone deacetylase 3 = Histone deacetylase 3 (Homo sapiens, UniProt O15379); assay: Inhibition of C-terminal FLAG tagged HDAC3
Mus musculus [8] = assay: Toxicity in mouse assessed as body weight loss at 100 mg/kg, ip administered daily for 2 weeks; assay type: organism-based; parameters: dose 100 mg/kg, route intraperitoneal; details: in vivo, 336 h
Procedure, shortened: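 Preliminary MTD study in mice. Intraperitoneal dosing once daily for 2 weeks, tracking mortality and body weight loss. Tolerated dose defined as no mortality and body weight loss below 5%.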

Histone deacetylase 4 = Histone deacetylase 4 (Homo sapiens, UniProt P56524); assay: Inhibition of His-tagged HDAC4 catalytic domain expressed in Escherichia coli
Histone deacetylase 8 = molecular target: T1, Histone deacetylase 8 (Homo sapiens, UniProt Q9BY41); assay: Inhibition of His-tagged HDAC8 catalytic domain expressed in Escherichia coli
T1 sequence (Q9BY41 whole entry): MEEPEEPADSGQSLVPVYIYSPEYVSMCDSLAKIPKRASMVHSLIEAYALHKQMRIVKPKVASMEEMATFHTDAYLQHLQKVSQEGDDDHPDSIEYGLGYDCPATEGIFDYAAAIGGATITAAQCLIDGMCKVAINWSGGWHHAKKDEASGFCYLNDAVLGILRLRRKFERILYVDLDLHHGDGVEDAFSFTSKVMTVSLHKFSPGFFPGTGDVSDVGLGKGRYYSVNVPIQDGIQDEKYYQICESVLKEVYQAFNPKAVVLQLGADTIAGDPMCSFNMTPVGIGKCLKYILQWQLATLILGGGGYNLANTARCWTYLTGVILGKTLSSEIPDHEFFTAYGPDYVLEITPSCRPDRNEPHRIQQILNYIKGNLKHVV

[9] = molecular target: T2, Protein deacetylase HDAC6 (Homo sapiens, UniProt Q9UBN7); assay: Inhibition of C-terminal FLAG tagged HDAC6
T2 sequence (Q9UBN7 whole entry): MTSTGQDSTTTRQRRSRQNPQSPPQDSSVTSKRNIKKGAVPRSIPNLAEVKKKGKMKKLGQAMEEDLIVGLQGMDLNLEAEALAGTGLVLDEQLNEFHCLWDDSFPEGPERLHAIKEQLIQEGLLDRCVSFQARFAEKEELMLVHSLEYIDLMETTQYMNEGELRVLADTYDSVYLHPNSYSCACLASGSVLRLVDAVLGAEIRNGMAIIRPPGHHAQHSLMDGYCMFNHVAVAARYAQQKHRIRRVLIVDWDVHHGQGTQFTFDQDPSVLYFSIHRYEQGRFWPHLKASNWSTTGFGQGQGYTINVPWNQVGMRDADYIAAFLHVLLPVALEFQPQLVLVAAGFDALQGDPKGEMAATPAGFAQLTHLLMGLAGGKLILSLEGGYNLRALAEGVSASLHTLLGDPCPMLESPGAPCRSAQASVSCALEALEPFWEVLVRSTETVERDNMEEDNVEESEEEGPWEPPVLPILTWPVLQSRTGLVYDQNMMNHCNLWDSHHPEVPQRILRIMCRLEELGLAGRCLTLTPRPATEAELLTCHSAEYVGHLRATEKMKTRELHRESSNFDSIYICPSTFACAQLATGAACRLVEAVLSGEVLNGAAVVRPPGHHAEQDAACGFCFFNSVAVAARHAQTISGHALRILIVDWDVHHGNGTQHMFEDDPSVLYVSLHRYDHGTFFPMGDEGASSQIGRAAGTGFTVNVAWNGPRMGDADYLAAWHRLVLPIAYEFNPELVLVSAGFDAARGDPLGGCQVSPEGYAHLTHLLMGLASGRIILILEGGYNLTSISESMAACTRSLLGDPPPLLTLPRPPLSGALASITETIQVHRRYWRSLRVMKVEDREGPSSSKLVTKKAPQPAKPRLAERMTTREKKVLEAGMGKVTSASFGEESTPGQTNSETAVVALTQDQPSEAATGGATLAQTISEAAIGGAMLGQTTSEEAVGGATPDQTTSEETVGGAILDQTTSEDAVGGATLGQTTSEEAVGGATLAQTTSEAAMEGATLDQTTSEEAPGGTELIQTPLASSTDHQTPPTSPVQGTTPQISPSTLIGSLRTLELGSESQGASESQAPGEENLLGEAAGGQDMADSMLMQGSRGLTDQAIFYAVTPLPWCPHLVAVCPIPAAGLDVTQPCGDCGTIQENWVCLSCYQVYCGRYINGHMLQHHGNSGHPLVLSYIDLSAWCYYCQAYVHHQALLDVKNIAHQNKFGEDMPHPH

HCT-116 [10] = assay: Antiproliferative activity against human HCT116 cells after 72 hrs by celltiter-blue cell viability assay; assay type: functional, cell-based; details: HCT-116, 72 h
Mus musculus [11] = assay: Increase in histone acetylation in human HCT116 cells xenografted nude mouse at 100 mg/kg, ip measured for 24 hrs; assay type: functional, organism-based; parameters: dose 100 mg/kg; details: HCT-116
Procedure, shortened: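 Target engagement in nude mice bearing HCT116 xenografts, 4 per group. Single ip dose of 100 mpk, with vehicle controls. Histone acetylation measured in tumor biopsies at time points after administration and reported as mean ± SEM.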

[12] = Toxicity in ip dosed mouse assessed as maximum tolerated dose administered daily for 2 weeks; assay type: organism-based; details: in vivo
Procedure, shortened: (§2)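 Preliminary tolerability study in mice, with intraperitoneal dosing once daily for 2 weeks. The maximum tolerated dose was defined as the dose giving no mortality and body weight loss below 5%.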

Mus musculus [13] = assay: Toxicity in mouse assessed as mortality at 100 mg/kg, ip administered daily for 2 weeks; assay type: organism-based; parameters: dose 100 mg/kg, route intraperitoneal; details: in vivo, 336 h; procedure, shortened: as §2
Histone deacetylase 2 = Histone deacetylase 2 (Homo sapiens, UniProt Q92769); assay: Inhibition of C-terminal FLAG tagged HDAC2
A549 = assay: Antiproliferative activity against human A549 cells after 72 hrs by celltiter-blue cell viability assay; assay type: functional, cell-based; details: A549, 72 h

Histone deacetylase 1, sequence (Q13547 whole entry): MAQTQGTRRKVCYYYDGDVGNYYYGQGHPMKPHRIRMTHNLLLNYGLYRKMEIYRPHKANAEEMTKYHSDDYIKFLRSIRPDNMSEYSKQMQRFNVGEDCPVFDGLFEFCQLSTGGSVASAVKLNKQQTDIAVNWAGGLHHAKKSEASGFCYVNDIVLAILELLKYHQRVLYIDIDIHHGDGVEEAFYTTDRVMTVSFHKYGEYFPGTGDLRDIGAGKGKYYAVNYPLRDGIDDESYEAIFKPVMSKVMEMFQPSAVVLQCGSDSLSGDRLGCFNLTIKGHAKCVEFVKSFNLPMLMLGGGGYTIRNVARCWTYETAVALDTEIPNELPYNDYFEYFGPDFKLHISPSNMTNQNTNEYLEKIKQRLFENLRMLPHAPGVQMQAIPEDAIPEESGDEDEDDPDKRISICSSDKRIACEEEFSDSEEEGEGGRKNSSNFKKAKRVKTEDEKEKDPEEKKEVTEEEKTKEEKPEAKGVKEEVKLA
Histone deacetylase 2, sequence (Q92769 whole entry): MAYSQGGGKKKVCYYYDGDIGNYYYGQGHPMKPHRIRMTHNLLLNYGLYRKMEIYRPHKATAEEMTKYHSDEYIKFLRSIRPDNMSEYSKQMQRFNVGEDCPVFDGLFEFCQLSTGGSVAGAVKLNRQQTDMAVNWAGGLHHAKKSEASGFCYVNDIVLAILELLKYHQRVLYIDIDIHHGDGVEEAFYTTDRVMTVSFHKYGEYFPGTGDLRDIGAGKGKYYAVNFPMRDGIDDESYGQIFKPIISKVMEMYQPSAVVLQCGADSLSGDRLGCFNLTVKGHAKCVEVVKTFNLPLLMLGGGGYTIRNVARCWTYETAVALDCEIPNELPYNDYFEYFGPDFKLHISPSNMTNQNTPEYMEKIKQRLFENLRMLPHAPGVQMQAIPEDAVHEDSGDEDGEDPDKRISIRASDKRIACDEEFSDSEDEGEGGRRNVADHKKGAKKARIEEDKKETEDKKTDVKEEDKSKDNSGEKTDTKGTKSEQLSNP
Histone deacetylase 3, sequence (O15379 whole entry): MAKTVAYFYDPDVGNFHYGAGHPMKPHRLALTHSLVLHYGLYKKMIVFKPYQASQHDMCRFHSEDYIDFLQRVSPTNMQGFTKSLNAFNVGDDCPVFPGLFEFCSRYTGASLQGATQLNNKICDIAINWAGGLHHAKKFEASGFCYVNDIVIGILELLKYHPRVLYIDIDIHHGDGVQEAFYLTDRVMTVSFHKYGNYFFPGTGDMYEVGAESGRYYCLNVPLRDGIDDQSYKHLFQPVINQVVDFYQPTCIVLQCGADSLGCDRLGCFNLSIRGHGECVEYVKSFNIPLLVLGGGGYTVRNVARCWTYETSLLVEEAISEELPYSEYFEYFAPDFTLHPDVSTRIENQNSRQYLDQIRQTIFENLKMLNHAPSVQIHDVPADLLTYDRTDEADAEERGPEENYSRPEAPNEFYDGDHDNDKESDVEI
Histone deacetylase 4, sequence (P56524 whole entry, the tested form may be a part): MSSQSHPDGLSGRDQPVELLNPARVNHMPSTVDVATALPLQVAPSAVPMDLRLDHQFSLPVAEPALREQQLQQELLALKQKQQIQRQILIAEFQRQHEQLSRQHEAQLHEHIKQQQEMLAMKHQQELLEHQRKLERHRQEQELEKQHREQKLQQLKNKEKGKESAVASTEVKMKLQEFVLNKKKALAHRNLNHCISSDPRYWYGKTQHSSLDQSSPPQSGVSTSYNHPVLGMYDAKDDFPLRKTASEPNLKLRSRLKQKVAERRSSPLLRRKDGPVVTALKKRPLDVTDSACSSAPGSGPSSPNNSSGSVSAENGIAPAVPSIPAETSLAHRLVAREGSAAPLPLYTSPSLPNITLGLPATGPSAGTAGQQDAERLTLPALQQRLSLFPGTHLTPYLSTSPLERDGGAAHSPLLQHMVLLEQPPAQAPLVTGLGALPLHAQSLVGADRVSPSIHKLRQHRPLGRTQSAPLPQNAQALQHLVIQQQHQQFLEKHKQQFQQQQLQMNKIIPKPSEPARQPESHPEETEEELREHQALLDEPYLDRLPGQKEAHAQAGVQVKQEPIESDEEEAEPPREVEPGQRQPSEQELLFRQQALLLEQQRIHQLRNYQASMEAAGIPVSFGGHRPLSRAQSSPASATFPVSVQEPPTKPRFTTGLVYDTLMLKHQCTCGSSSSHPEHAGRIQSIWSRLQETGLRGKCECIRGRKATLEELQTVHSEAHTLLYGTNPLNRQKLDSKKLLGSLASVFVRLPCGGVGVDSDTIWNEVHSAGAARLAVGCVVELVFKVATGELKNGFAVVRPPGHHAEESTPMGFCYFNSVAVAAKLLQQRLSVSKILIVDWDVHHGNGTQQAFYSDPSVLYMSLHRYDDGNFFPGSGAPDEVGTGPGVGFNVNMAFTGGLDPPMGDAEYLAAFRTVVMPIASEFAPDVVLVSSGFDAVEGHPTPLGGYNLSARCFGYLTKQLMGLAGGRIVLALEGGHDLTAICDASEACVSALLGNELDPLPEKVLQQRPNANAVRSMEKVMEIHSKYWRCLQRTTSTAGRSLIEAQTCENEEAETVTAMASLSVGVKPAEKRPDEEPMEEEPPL

Row | SMILES | IC50 (Histone deacetylase 1) [nM] | IC50 (HeLa) [nM] | also measured
1 | COc1ccc2[nH]c(C)c(CC(=O)N[C@@H](CCCCCC(=O)Nc3nncs3)c3ncc(-c4ccc5ccccc5c4)[nH]3)c2c1 | 350 | 4700 | –
2 | COc1ccc2[nH]c(C)c(CC(=O)N[C@@H](CCCCCC(=O)NC(C)C)c3ncc(-c4ccc5ccccc5c4)[nH]3)c2c1 | 480 | 12000 | –
3 | O=C(CCCCCCC(=O)Nc1ccccc1)NO [VORINOSTAT] | – | – | Activity (Mus musculus [1]): < 5%
4 | CCC(=O)CCCCC[C@@H]1NC(=O)[C@H]2CCCCN2C(=O)[C@H]([C@@H](C)CC)NC(=O)[C@H](Cc2cn(OC)c3ccccc23)NC1=O [APICIDIN] | – | 290 | –
5 | COc1ccc2[nH]c(C)c(CC(=O)N[C@@H](CCCCCC(=O)Nc3ccccc3)c3ncc(-c4ccc5ccccc5c4)[nH]3)c2c1 | 200 | 5900 | –
6 | COc1ccc2[nH]c(C)c(CC(=O)N[C@@H](CCCCCC(=O)NCc3ccccc3)c3ncc(-c4ccc5ccccc5c4)[nH]3)c2c1 | 1000 | 6800 | –
7 | COc1ccc2[nH]c(C)c(CC(=O)N[C@@H](CCCCCC(=O)NS(=O)(=O)C(F)(F)F)c3ncc(-c4ccc5ccccc5c4)[nH]3)c2c1 | 94 | 33500 | –
8 | COc1ccc2[nH]c(C)c(CC(=O)N[C@@H](CCCCCC(=O)Nc3ccccc3N)c3ncc(-c4ccc5ccccc5c4)[nH]3)c2c1 | 110 | 1340 | –
9 | CONC(=O)CCCCC[C@H](NC(=O)Cc1c(C)[nH]c2ccc(OC)cc12)c1ncc(-c2ccc3ccccc3c2)[nH]1 | 34 | 660 | –
10 | COc1ccc2[nH]c(C)c(CC(=O)N[C@@H](CCCCCC(C)=O)c3ncc(-c4ccccc4)[nH]3)c2c1 | 27 | – | –
11 | COc1ccc2[nH]c(C)c(CC(=O)N[C@@H](CCCCCC(N)=O)c3ncc(-c4ccc5ccccc5c4)[nH]3)c2c1 | – | 440 | inhibition in vivo at 100 mg/kg (HCT-116 [6]): 29%; Activity (Mus musculus [7]): < 5%; IC50 (Histone deacetylase 3): 250 nM; Activity (Mus musculus [8]): < 5%; IC50 (Histone deacetylase 4): > 10000 nM; IC50 (Histone deacetylase 8): > 5000 nM; IC50 [9]: 120 nM; IC50 (HCT-116 [10]): 860 nM; Activity (Mus musculus [11]): Active; MTD at 336 h [12]: 100 mg/kg; Activity (Mus musculus [13]): Non-toxic; IC50 (Histone deacetylase 2): 160 nM; IC50 (A549): 3560 nM
12 | COc1ccc2[nH]c(C)c(CC(=O)N[C@@H](CCCCCC(=O)NS(C)(=O)=O)c3ncc(-c4ccc5ccccc5c4)[nH]3)c2c1 | 47 | 8000 | –

Continued, in another order:

Row | IC50 (Histone deacetylase 1) [nM] | IC50 (HeLa) [nM] | SMILES | also measured
13 | 220 | 26400 | CN(C)S(=O)(=O)N[C@@H](CCCCCC(=O)O)c1ncc(-c2ccc3ccccc3c2)[nH]1 | –
14 | 120 | 1700 | CNC(=O)CCCCC[C@H](NC(=O)Cc1c(C)[nH]c2ccc(OC)cc12)c1ncc(-c2ccc3ccccc3c2)[nH]1 | –
15 | 40 | > 25000 | CN1CC[C@H](C(=O)N[C@@H](CCCCCC(=O)O)c2ncc(-c3ccc4ccccc4c3)[nH]2)C1 | –
16 | 3 | 180 | COc1ccc2[nH]c(C)c(CC(=O)N[C@@H](CCCCCC(=O)NO)c3ncc(-c4ccc5ccccc5c4)[nH]3)c2c1 | –
17 | 19 | 6860 | O=C(O)CCCCC[C@H](NS(=O)(=O)c1ccccc1[N+](=O)[O-])c1ncc(-c2ccc3ccccc3c2)[nH]1 | –
18 | 28 | 390 | COc1ccc2[nH]c(C)c(CC(=O)N[C@@H](CCCCCC(=O)O)c3ncc(-c4ccc5ccccc5c4)[nH]3)c2c1 | microsomal CLint [2]: 3 µL/min/mg; microsomal CLint [3]: 24 µL/min/mg; microsomal CLint [4]: 177 µL/min/mg; microsomal CLint [5]: 9 µL/min/mg
19 | 170 | 3800 | COc1ccc2[nH]c(C)c(CC(=O)N[C@@H](CCCCCC(=O)N(C)C)c3ncc(-c4ccc5ccccc5c4)[nH]3)c2c1 | –
20 | 66 | 2700 | CCNC(=O)CCCCC[C@H](NC(=O)Cc1c(C)[nH]c2ccc(OC)cc12)c1ncc(-c2ccc3ccccc3c2)[nH]1 | –
21 | 35 | 35000 | CN1CCC(C(=O)N[C@@H](CCCCCC(=O)O)c2ncc(-c3ccc4ccccc4c3)[nH]2)CC1 | –
22 | 23 | 5800 | O=C(O)CCCCC[C@H](NC(=O)c1cncs1)c1ncc(-c2ccc3ccccc3c2)[nH]1 | –
23 | 27 | 200 | CCC(=O)CCCCC[C@H](NC(=O)Cc1c(C)[nH]c2ccc(OC)cc12)c1ncc(-c2ccc3ccccc3c2)[nH]1 | –
24 | 73 | > 25000 | CN1CC[C@@H](C(=O)N[C@@H](CCCCCC(=O)O)c2ncc(-c3ccc4ccccc4c3)[nH]2)C1 | –
